Key:
Cytochrome P450 2D26 = target: T1, Cytochrome P450 2D26 (Rattus norvegicus, UniProt P10634); test: Prodrug conversion assessed as rat recombinant CYP2D2-mediated (Z)-N'-hydroxy-6-(5-(5-((Z)-N'-methoxycarbamimidoyl)pyridin-2-yl)furan-2-yl) nicotinimidamide formation at 5 uM after 180 mins incubation by HPLC-UV chromatogram; format: ADME; conditions: recombinant enzyme, 15 min, in the assay text read “15 mins” for “180 mins”
T1 sequence (P10634 whole entry): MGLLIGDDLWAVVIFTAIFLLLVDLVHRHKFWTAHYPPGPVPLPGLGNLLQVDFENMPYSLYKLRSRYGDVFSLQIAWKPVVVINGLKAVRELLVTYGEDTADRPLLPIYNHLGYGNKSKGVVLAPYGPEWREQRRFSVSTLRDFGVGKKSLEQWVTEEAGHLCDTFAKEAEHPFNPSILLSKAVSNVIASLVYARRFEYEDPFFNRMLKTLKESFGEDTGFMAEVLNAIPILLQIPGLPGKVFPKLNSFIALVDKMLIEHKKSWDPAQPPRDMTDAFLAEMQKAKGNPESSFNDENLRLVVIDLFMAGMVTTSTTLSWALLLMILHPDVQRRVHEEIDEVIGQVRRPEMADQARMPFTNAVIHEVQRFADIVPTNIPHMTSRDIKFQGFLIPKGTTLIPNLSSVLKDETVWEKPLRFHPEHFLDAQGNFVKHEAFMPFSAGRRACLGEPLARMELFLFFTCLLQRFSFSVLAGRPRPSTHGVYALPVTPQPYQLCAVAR
Method in brief: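 Insect-cell-expressed human or rat P450 (with NADPH-P450 reductase, some also with cytochrome b5) at 0.1 pmol/µL in 100 mM potassium phosphate pH 7.4 with 10 mM MgCl2. DB868 (for M1) or M1 (for M2) was added at 5 µM (0.5% DMSO) and started with 2 mM NADPH. Stopped after 15 min with ice-cold acetonitrile, then HPLC-UV. Duplicate incubations.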

Cytochrome P450 4F1 = target: T2, Cytochrome P450 4F1 (Rattus norvegicus, UniProt P33274); test: Prodrug conversion assessed as rat purified CYP4F1-mediated (Z)-N'-hydroxy-6-(5-(5-((Z)-N'-methoxycarbamimidoyl)pyridin-2-yl)furan-2-yl) nicotinimidamide formation at 5 uM after 30 mins incubation by HPLC-UV chromatogram; conditions: purified enzyme
T2 sequence (P33274 whole entry): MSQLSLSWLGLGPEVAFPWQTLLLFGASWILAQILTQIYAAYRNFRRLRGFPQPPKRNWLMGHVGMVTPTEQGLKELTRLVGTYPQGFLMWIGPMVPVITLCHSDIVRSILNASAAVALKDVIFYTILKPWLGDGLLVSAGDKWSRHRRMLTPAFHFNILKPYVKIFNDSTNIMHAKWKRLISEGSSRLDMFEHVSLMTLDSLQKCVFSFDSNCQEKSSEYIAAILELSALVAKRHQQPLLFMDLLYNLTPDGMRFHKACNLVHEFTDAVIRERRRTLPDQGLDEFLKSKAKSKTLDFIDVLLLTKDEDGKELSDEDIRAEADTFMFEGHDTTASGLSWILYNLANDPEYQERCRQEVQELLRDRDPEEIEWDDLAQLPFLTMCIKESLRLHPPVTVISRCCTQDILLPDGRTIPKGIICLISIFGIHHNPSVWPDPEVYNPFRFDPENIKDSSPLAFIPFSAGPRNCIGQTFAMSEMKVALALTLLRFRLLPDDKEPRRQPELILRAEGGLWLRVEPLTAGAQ

CO/N=C(\N)c1ccc(-c2ccc(-c3ccc(/C(N)=N/OC)cn3)o2)nc1.Cl
Drug metabolism (Cytochrome P450 2D26): metabolite_detected | Drug metabolism (Cytochrome P450 4F1): metabolite_detected

Source: ChEMBL document CHEMBL3525966, “Compartmental and enzyme kinetic modeling to elucidate the biotransformation pathway of a centrally acting antitrypanosomal prodrug” (Drug Metab Dispos, 2013)
